Source: ChEMBL document CHEMBL4118153, “Exploiting polarity and chirality to probe the Hsp90 C-terminus” (Bioorg Med Chem, 2018)
Active and inactive are the calls of the source. No cut-off for these calls is given here.

Legend:
MCF7 = experiment: Antiproliferative activity against human MCF7 cells after 72 hrs by MTS/PMS assay; type: functional, cell-based; details: MCF7, 72 h
Summary of the method: (§1)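 Cells were grown in 1:1 Advanced DMEM/F12 with non-essential amino acids, 2 mM L-glutamine, penicillin/streptomycin and 10% FBS at 37 °C, 5% CO2. They were seeded at 2000/well and left to attach overnight, then exposed to serial compound dilutions (1% DMSO final) for 72 h. Viable cells were read with an […] proliferation kit and normalized to 1% DMSO controls (100%). IC50 came from separate triplicate experiments.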

SK-BR-3 [1] = experiment: Antiproliferative activity against human SKBR3 cells after 72 hrs by MTS/PMS assay; type: functional, cell-based; details: SK-BR-3, 72 h; summary of the method: as §1
SK-BR-3 [2] = experiment: Antiproliferative activity against human SKBR3 cells; type: functional, cell-based; summary of the method: as §1
Heat shock protein HSP90 [3] = molecular target: T1, Heat shock protein HSP90 (Homo sapiens, UniProt P07900+P08238); experiment: Inhibition of Hsp90 C-terminal domain in human MCF7 cells assessed as effect on heat shock response-induced Hsp90 level at 0.5 to 5 fold antiproliferative EC50 after 24 hrs by Western blot analysis; type: cell-based; details: mcf7, 24 h
Summary of the method: (§2)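 MCF-7 cells, cultured as for proliferation, were treated for 24 h with compound in DMSO (1% final) or DMSO vehicle. Cells were harvested in cold PBS and lysed on ice for 1 h in RIPA with 1 mM PMSF, 2 mM orthovanadate and protease inhibitors. Lysates were cleared at 14000g, quantified by BCA, and 20 μg protein was run reducing, blotted to nitrocellulose and probed with specific antibodies plus HRP secondary, with chemiluminescent detection.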

Heat shock protein HSP90 [4] = molecular target: T1, Heat shock protein HSP90; experiment: Inhibition of Hsp90 C-terminal domain in human MCF7 cells assessed as effect on heat shock response-induced Hsp70 level at 0.5 to 5 fold antiproliferative EC50 after 24 hrs by Western blot analysis; type: cell-based; details: mcf7, 24 h; summary of the method: as §2
Heat shock protein HSP90 [5] = molecular target: T1, Heat shock protein HSP90; experiment: Inhibition of Hsp90 C-terminal domain in human MCF7 cells assessed as induction of ERalpha degradation at 0.5 to 5 fold antiproliferative EC50 after 24 hrs by Western blot analysis; type: cell-based; summary of the method: as §2
Heat shock protein HSP90 [6] = molecular target: T1, Heat shock protein HSP90; experiment: Inhibition of Hsp90 C-terminal domain in human MCF7 cells assessed as induction of Her2 degradation at 0.5 to 5 fold antiproliferative EC50 after 24 hrs by Western blot analysis; type: cell-based; summary of the method: as §2
Heat shock protein HSP90 [7] = molecular target: T1, Heat shock protein HSP90; experiment: Inhibition of Hsp90 C-terminal domain in human MCF7 cells assessed as induction of CDK6 degradation at 0.5 to 5 fold antiproliferative EC50 after 24 hrs by Western blot analysis; type: cell-based; summary of the method: as §2

COc1cccc(-c2cc(C(=O)Nc3cc4ccc(OC5CCCN(CCO)C5)c(C)c4oc3=O)ccc2OC)c1 (stereo not drawn)
EC50 (MCF7): 2.66 µM
EC50 (SK-BR-3 [1]): 1.7 µM

COCCN1CCC(Oc2ccc3cc(NC(=O)c4ccc(OC)c(-c5cccc(OC)c5)c4)c(=O)oc3c2C)CC1
EC50 (MCF7): 2.1 µM
EC50 (SK-BR-3 [1]): 4 µM

CO[C@@H]1[C@@H](OC(N)=O)[C@@H](O)[C@H](Oc2ccc3c(O)c(NC(=O)c4ccc(O)c(CC=C(C)C)c4)c(=O)oc3c2C)OC1(C)C [NOVOBIOCIN]
EC50 (SK-BR-3 [2]): 700 µM

COCCN1CCCC(Oc2ccc([C@H]3CC[C@H](NC(=O)c4ccc(OC)c(-c5cccc(OC)c5)c4)CC3)cc2)C1 (stereo partly drawn)
EC50 (MCF7): 3 µM
EC50 (SK-BR-3 [1]): 0.9 µM

COc1cccc(-c2cc(C(=O)N[C@H]3CC[C@H](c4ccc(OC5CCN(CCO)CC5)cc4)CC3)ccc2OC)c1
EC50 (MCF7): 0.38 µM
EC50 (SK-BR-3 [1]): 0.285 µM

COc1cccc(-c2cc(C(=O)Nc3cc4ccc(O[C@@H]5OC(C)(C)[C@H](OC)[C@@H](O)[C@H]5O)c(C)c4oc3=O)ccc2OC)c1
EC50 (SK-BR-3 [2]): 7 µM

COc1cccc(-c2cc(C(=O)Nc3cc4ccc(O[C@H]5CC[C@H](N(C)C)CC5)c(C)c4oc3=O)ccc2OC)c1
inhibition (INH) (Heat shock protein HSP90 [3]): Not Active
inhibition (INH) (Heat shock protein HSP90 [4]): Not Active
inhibition (Heat shock protein HSP90 [5]): Active
inhibition (Heat shock protein HSP90 [6]): Active
inhibition (Heat shock protein HSP90 [7]): Active

COc1cccc(-c2cc(C(=O)Nc3cc4ccc(O[C@H]5CC[C@H](N)CC5)c(C)c4oc3=O)ccc2OC)c1
inhibition (INH) (Heat shock protein HSP90 [3]): Not Active
inhibition (INH) (Heat shock protein HSP90 [4]): Not Active
inhibition (Heat shock protein HSP90 [5]): Active
inhibition (Heat shock protein HSP90 [6]): Active
inhibition (Heat shock protein HSP90 [7]): Active

COCCN1CCCC(Oc2ccc3cc(NC(=O)c4ccc(OC)c(-c5cccc(OC)c5)c4)c(=O)oc3c2C)C1 (stereo not drawn)
EC50 (MCF7): 13.3 µM
EC50 (SK-BR-3 [1]): 7 µM

COc1cccc(-c2cc(C(=O)N[C@H]3CC[C@H](c4ccc(OC5CCCN(CCO)C5)cc4)CC3)ccc2OC)c1 (stereo partly drawn)
EC50 (MCF7): 0.625 µM
EC50 (SK-BR-3 [1]): 0.45 µM

COc1cccc(-c2cc(C(=O)Nc3cc4ccc(OC5CCN(CCO)CC5)c(C)c4oc3=O)ccc2OC)c1
EC50 (MCF7): 1.9 µM
EC50 (SK-BR-3 [1]): 2.1 µM

COCCN1CCC(Oc2ccc([C@H]3CC[C@H](NC(=O)c4ccc(OC)c(-c5cccc(OC)c5)c4)CC3)cc2)CC1
EC50 (MCF7): 0.52 µM
EC50 (SK-BR-3 [1]): 0.363 µM

COc1cccc(-c2cc(C(=O)Nc3cc4ccc(O[C@H]5CC[C@@H](N)CC5)c(C)c4oc3=O)ccc2OC)c1
inhibition (INH) (Heat shock protein HSP90 [3]): Not Active
inhibition (INH) (Heat shock protein HSP90 [4]): Not Active
inhibition (Heat shock protein HSP90 [5]): Active
inhibition (Heat shock protein HSP90 [6]): Active
inhibition (Heat shock protein HSP90 [7]): Active
